Source: the EternaBench riboswitch data

Test system: MS2 coat protein
Assay: apparent Kd, MS2 coat protein; higher = weaker binding; RNA-MaP array; FMN 200 µM where present
Procedure, shortened: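 The titrant was SNAP-549-labelled MS2 coat protein, run from 0.7 or 1.5 nM in doubling steps to 3 µM. It was applied to designs transcribed by stalled E. coli RNA polymerase on Illumina sequencing-chip clusters, without ligand first and then with constant ligand, in 100 mM Tris-HCl pH 7.5, 80 mM KCl, 4 mM MgCl2, BSA, DTT, yeast tRNA and Tween-20. The apparent Kd is the median of filtered per-cluster binding-curve fits, with green signal normalised to red-channel RNA signal and control-cluster median Fmax.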

[1] = designed as: ON switch for flavin mononucleotide, no ligand
[2] = ligand present: flavin mononucleotide, designed as: ON switch for flavin mononucleotide
[3] = designed as: OFF switch for flavin mononucleotide, no ligand
[4] = ligand present: flavin mononucleotide, designed as: OFF switch for flavin mononucleotide

Row | Sequence | apparent Kd [1] [nM] | apparent Kd [2] [nM] | apparent Kd [3] [nM] | apparent Kd [4] [nM]
1 | UGGUACUACGGAGGAUAUCAUGUGUAAACAUGAGGAUCACCCAUGUCGUACGAGAGUACGGAGAUUGAGAAGGCCGUAGUACCU | 85.4 | 16.7 |  | 
2 | UGGUACUAGGGAGGAUAUAGGAAGAUACAUGAGGAUCACCCAUGUUUAAGAAUGCCGAGAGGCAACUAGAAGGCCCUAGUACCU | 5 | 4.74 |  | 
3 | UGGUACUAGGGAGGAUAUGGGAAGAUACAUGAGGAUCACCCAUGUUCAAGAAUGCCGAGAGGCAACUAGAAGGCCCUAGUACCU | 928 | 46.2 |  | 
4 | UGGUACUAGGGAGGAUAUGGGAAGAUACAUGAGGAUCACCCAUGUUUAAGAAUGCCGAGAGGAAACUAGAAGGCCCUAGUACCU | 279 | 13.8 |  | 
5 | UGGUACUAGGGAGGAUAUGGGAAGAUACAUGAGGAUCACCCAUGUUUAAGAAUGCCGAGAGGCAACUAGAAGGCCCUAGCACCU | 426 | 19 |  | 
6 | UGGUACUAGGGAGGAUAUGGGAAGAUACAUGAGGAUCACCCAUGUUUAAGAAUGCCGAGAGGCAACUAGAAGGCCCUAUUACCU | 365 | 20.1 |  | 
7 | UGGUAGUAGGGAGGAUAUGGGAAGAUACAUGAGGAUCACCCAUGUUUAAGAAUGCCGAGAGGCAACUAGAAGGCCCUAGUACCU | 324 | 23.7 |  | 
8 | UGGUCAUCAUCAGGAUAUUAACAUGGGCUACAUUAAGAAGGGAUAGUGAGAUACGAACUGAAACAUGAGGAUCACCCAUGUUGU | 105 | 51.9 |  | 
9 | UGGUCAUCAUCAGGAUAUUAACAUGGGCUACAUUAAGAAGGGAUAGUGGGAGAGGAAGUGAAACAUGAGGAUCACCCAUGUUGU | 32.9 | 16.2 |  | 
10 | UGGUCAUGAUCAGGAUAUUAACAUGGGCUACAUUAAGAAGGGAUAGUGAGAUGCGAACGGAGCGACAUGAGGAUCACCCAUGUA | 39.2 | 25.5 |  | 
11 | UGGUCGGAGACAGGAUAUGUGACUGCAUAGUGCACAGAAGGGUCUACAUGAGGAUCACCCAUGUCACCGAACACCAAACAACAA | 412 | 41.2 |  | 
12 | UGGUGAUUUGUAGGAUAUGGAAAUAUAUUAUAACCAGAAGGACAUGAGGAUCACCCAUGUGAUAGAGUUUUUUUUUUUUCUCCU |  |  | 31.5 | 14.1
13 | UGGUUGUCAGGAUAUUGGGUAUUCAACUUUAGUUUUAUAUUCGAGAAGGGACAUGAGGAUCACCCAUGUUACGU |  |  | 36.2 | 166
14 | UGUAAGAUGCAGAAGGUGUUAGCUAGAGCUACGACAUGAGGAUCACCCAUGUACUAGAAACAGUACAAGGAUAUGCAUCUUACA | 18.3 | 6.12 |  | 
15 | UGUAAGAUGCAGAAGGUGUUAGCUAGAGCUACGACAUGAGGAUCACCCAUGUACUAGAAACAGUACAAGGAUAUGCAUCUUACG | 17.5 | 6.57 |  | 
16 | UGUACAUUAUUAAGUAAUUAGGCGAAGGAUAUAUAACAUGAGGAUCACCCAUGUACUAAGUUGAAGUAGAAGGUUGAGCAUUUC | 19 | 15.7 |  | 
17 | UGUAUACAUGAGGAUCACCCAUGUAAGGAUAUGCUUUAUUAUUAUUAUUAUUAUUGUUGCAGAAGGUACAUUGU |  |  | 28.9 | 32.1
18 | UGUAUGGACAGAGGAUAUACGGAUAGGAUCUACUAUCUUUCUCAAAUAACAUGAGGAUCACCCAUGUAGAAGGCUGUCCAUACU |  |  | 22.4 | 136
19 | UGUAUGUAGGCAGGAUAUACAUGAAUAUAUAUGAUGUAGUAUGAUGUAACAUGAGGAUCACCCAUGUAGAAGGGCCGGUGUAUG |  |  | 69.2 | 154
20 | UGUCACGUAGUAGGAUAUGACAUGAGGAUCACCCAUGUUAACUCUAACCUCGAGGAUCGUCAUGGUCAGAAGGACUCAGACAAG |  |  | 209 | 75.9
21 | UGUCAUAAACAGAAGGGUAGUUGGGUUAUACAUGAGGAUCACCCAUGUAUUACAGGAUAUGUGUAAAGUUAUUAUUAAAGUAAA |  |  | 12.6 | 13.8
22 | UGUCCUUGAGGCUCGGACGUGUCGCCAGAAGGCAAUUUCUGACAUGAGGAUCACCCAUGUCCAAUUGAGGAUAUGGCUGCGUUG | 17.3 | 5.56 |  | 
